Our source for the IC50 values is ChEMBL document CHEMBL1158774, “Collagenase inhibitory quinic acid esters from Ipomoea pes-caprae” (J Nat Prod, 2005).

This assay is described as follows: Inhibition of collagenase type 5. The procedure, abridged: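 Collagenase type V ([…]) with a 20 µg/mL enzyme solution is preincubated with samples in 4% MeOH at 37 °C for 10 min. Fluorogenic substrate MOCAc-Pro-Leu-Gly-Leu-A2pr(Dnp)-Ala-Arg-NH2 (5 µM solution) is then added. Fluorescence (ex 320, em 405 nm) is read during 1 h at 37 °C. Phosphoramidon is the positive control.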

Bounds are passed on as bounds.

With `O=C(/C=C/c1ccc(O)c(O)c1)O[C@@H]1C[C@](O)(C(=O)O)C[C@@H](OC(=O)/C=C/c2ccc(O)c(O)c2)[C@H]1O`, the IC50 (commonly the concentration that inhibits the measured activity by half) turned out to be 23.6 µM.
`O=C(/C=C/c1ccc(O)c(O)c1)O[C@@H]1[C@H](O)C[C@@](O)(C(=O)O)C[C@H]1OC(=O)/C=C/c1ccc(O)c(O)c1` registered an IC50 of 37.2 µM.
`O=C(/C=C/c1ccc(O)c(O)c1)O[C@@H]1C[C@](O)(C(=O)O)C[C@@H](OC(=O)/C=C/c2ccc(O)c(O)c2)[C@H]1OC(=O)/C=C/c1ccc(O)cc1` registered an IC50 of 19.1 µM.
Next, `COC(=O)[C@]1(O)C[C@@H](OC(=O)/C=C/c2ccc(O)c(O)c2)[C@@H](O)[C@H](OC(=O)/C=C/c2ccc(O)c(O)c2)C1`: 5.8 µM.
Compound `COC(=O)[C@]1(O)C[C@@H](O)[C@@H](OC(=O)/C=C/c2ccc(O)c(O)c2)[C@H](OC(=O)/C=C/c2ccc(O)c(O)c2)C1` returned an IC50 of 26.6 µM.
Compound `O=C(/C=C/c1ccc(O)c(O)c1)O[C@@H]1[C@H](OC(=O)/C=C/c2ccc(O)cc2)C[C@@](OC(=O)/C=C/c2ccc(O)cc2)(C(=O)O)C[C@H]1OC(=O)/C=C/c1ccc(O)c(O)c1` displayed an IC50 of 14.2 µM.
With `COC(=O)[C@@]1(O)C[C@@H](O)[C@H](OC(=O)/C=C/c2ccc(O)c(O)c2)[C@H](OC(=O)/C=C/c2ccc(O)c(O)c2)C1` [3,4-O-TRANS-CAFFEOYLQUINIC ACID METHYL ESTER], the IC50 was 16.2 µM.
In the case of `O=C(O)/C=C/c1ccc(O)c(O)c1` [CAFFEIC ACID], the half-maximal inhibitory concentration (IC50) was determined as 82.7 µM.
`CC(C)C[C@H](NP(=O)(O)O[C@@H]1O[C@@H](C)[C@H](O)[C@@H](O)[C@H]1O)C(=O)N[C@@H](Cc1c[nH]c2ccccc12)C(=O)O` [PHOSPHORAMIDON] yielded a half-maximal inhibitory concentration (IC50) of 0.6 µM.
`O=C(O)[C@]1(O)C[C@@H](O)[C@@H](O)[C@H](O)C1` [QUINIC ACID] gave a concentration for half-maximal inhibition (IC50) of more than 500 µM.
